Source: publication PMC9293670 (Acta Pharmaceutica Sinica. B, 2022)

Columns and labels:
PDE8A1 (480–820) = PDE8A1 (480–820) (Homo sapiens, UniProt O60658); assay: PDE8A inhibition, 3H-cAMP radiometric enzyme assay; assay type: biochemical
Summary of the method: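 Recombinant PDE8A1 (480–820) was expressed in E. coli BL21 (DE3), denatured in guanidine, refolded, and purified on Ni-NTA, hydroxyapatite, Q-Sepharose and gel filtration. ³H-cAMP (~20,000 cpm/assay) was reacted in Tris-HCl 20 mmol/L pH 7.5, MnCl₂ 10 mmol/L and DTT 1 mmol/L at 25 °C for 15 min. Reactions were stopped with ZnSO₄ then Ba(OH)₂, and supernatant ³H-cAMP was scintillation-counted. IC50 came from nonlinear regression over ≥8 concentrations, with each test run ≥3 times.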

[1] = Metabolic stability in rat liver microsomes; assay type: in vitro ADME

Chain of PDE8A1 (480–820) (O60658 480-820): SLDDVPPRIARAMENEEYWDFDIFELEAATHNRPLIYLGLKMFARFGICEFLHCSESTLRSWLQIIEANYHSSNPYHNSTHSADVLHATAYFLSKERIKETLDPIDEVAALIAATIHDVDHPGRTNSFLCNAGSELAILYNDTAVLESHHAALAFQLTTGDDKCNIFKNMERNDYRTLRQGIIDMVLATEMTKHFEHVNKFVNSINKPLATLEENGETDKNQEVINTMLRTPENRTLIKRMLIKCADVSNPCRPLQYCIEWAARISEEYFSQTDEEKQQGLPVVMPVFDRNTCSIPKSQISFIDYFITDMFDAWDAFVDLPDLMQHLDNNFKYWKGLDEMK

Row | SMILES | IC50 (PDE8A1 (480–820)) [nM] | half-life [1] [min]
1 | Nc1nc(Cl)nc2c1ncn2Cc1cc(F)cc(OCC(F)F)c1 [Compound 11] | 51 ± 3 | –
2 | Nc1nc(Cl)nc2c1ncn2Cc1cc(O)cc(OCC(F)F)c1 [Compound 12] | 193 ± 17 | –
3 | COc1cc(Cn2cnc3c(N)nc(Cl)nc32)cc(OCC(F)F)c1 [Compound 13] | 591 ± 11 | –
4 | CCOc1cc(Cn2cnc3c(N)nc(Cl)nc32)cc(OCC(F)F)c1 [Compound 14] | 593 ± 69 | –
5 | CC(C)c1cc(Cn2cnc3c(N)nc(Cl)nc32)cc(OCC(F)F)c1 [Compound 16] | 4.6 ± 0.6 | 6
6 | CC(C)Oc1cc(Cn2cnc3c(N)nc(Cl)nc32)cc(OCC(F)F)c1 [Compound 17] | 5 ± 0.3 | 16
7 | Nc1nc(Cl)nc2c1ncn2Cc1cc(OCC(F)F)cc(OC2CCC2)c1 [Compound 18] | 20 ± 2 | –
8 | Nc1nc(Cl)nc2c1ncn2Cc1cc(OCC(F)F)cc(OCC2CC2)c1 [Compound 19] | 40 ± 1 | –
9 | COCCOc1cc(Cn2cnc3c(N)nc(Cl)nc32)cc(OCC(F)F)c1 [Compound 20] | 52 ± 5 | –

More lines, now with the values ahead:

Row | IC50 (PDE8A1 (480–820)) [nM] | half-life [1] [min] | SMILES
10 | 597 ± 61 | – | Nc1nc(Cl)nc2c1ncn2Cc1cc(OCc2ccccc2)cc(OCC(F)F)c1 [Compound 21]
11 | 3.1 ± 0.2 | 8 | Nc1nc(Cl)nc2c1ncn2Cc1cc(OCC(F)F)cc(-c2ccncc2)c1 [Compound 22]
12 | 4.8 ± 0.3 | 39 | Nc1nc(Cl)nc2c1ncn2Cc1cc(OCC(F)F)cc(-c2cccnc2)c1 [Compound 23]
13 | 13 ± 2 | – | Nc1nc(Cl)nc2c1ncn2Cc1cc(OCC(F)F)cc(-c2ccco2)c1 [Compound 25]
